# Compound activity: PubChem BioAssay, Sanford-Burnham Center for Chemical Genomics
# Sampled rows, rich in hits. Any-hit rate of the full collection: about 0.79%.
# mIAP act – increases mouse intestinal alkaline phosphatase activity | muIAP, CDP-Star luminescence, 30 min; hits give high values; 1 = vehicle-only enzyme signal, 0 = enzyme-free wells | activation factor at 10 µM | 330,000 tested, 0.24% active | AID 2805;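 active means activation factor of at least 2 at 20 µM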
#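 Assay system: mouse IAP enzyme / Compound: DMSO-dissolved test compounds / Timing: 30 min, room temperature / Measured by: luminescence from enzymatic CDP-Star hydrolysis / Control set: DMSO-only wells, enzyme-free buffer wells as negative control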
# bIAP inh – blocks bovine intestinal alkaline phosphatase activity | inhibition, % at 20 µM | purified bovine IAP, CDP-star luminescence, 30 min | 190,000 tested, under 10 active;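 active means over 50% inhibition of intestinal alkaline phosphatase at 20 µM in the single-dose screen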
#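 Incubation: 30 min reaction at room temperature / Material: purified bovine intestinal alkaline phosphatase (IAP) enzyme / Input: enzyme at 1/65,000,000 dilution / Dosing: 20 µM single dose / Signal: CDP-star luminescence signal / Reagent: CDP-star chemiluminescent phosphatase substrate, 30 µM final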
# bIAP activator – increases bovine intestinal alkaline phosphatase activity; purified bovine IAP, CDP-star luminescence, 30 min; hits give high values; fold of DMSO-control signal, blank-subtracted; activation factor at 20 µM; 200,000 tested, 0.17% active; AID 1016;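 active means activation factor of 2 or more at 20 µM, a signal rise over negative controls twice the positive control's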
# mIAP inh – mouse IAP inhibition; inhibition, % at 10 µM; 330,000 tested, 0.2% active; purified mouse IAP, CDP-Star luminescence, 30 min; AID 2806;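 active means inhibition of at least 40% at 10 µM in the primary screen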;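 further: plate controls were DMSO with enzyme for no effect and no enzyme wells for full effect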
# hIAP inh – blocks human intestinal alkaline phosphatase. purified IAP, CDP-Star luminescence, 30 min. inhibition, % at 10 µM. 330,000 tested, 0.12% active;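 active means inhibition reaching a set limit with compound at 10 µM in the primary screen, cut at about 35% in these data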;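 further: plate controls were DMSO wells with enzyme for no effect and no-enzyme buffer wells for full effect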
# Target sequence (P09923 whole entry, looked up): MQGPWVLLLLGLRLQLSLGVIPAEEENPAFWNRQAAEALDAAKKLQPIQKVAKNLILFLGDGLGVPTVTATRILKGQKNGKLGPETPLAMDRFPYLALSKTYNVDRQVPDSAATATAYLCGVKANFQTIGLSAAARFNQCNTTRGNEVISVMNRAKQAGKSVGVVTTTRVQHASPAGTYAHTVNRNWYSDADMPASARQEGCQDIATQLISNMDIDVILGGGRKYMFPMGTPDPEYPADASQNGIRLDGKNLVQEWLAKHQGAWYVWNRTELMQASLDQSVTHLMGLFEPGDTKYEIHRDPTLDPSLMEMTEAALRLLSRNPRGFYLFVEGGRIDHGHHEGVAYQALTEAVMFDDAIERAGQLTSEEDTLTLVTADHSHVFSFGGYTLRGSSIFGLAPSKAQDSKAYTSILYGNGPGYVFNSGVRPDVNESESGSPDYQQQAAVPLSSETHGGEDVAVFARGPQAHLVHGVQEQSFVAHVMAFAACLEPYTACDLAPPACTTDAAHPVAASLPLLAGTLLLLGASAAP
# hIAP act – increases human intestinal alkaline phosphatase activity; purified human IAP, CDP-Star luminescence, 30 min; hits give high values; 1 = vehicle-only enzyme, 0 = enzyme-free background; activation factor at 10 µM; P09923; 330,000 tested, 0.16% active; AID 2524;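 active means activation factor of the enzyme at least 2-fold when tested at 20 µM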
# hIAP act confirm – human IAP activation confirmation; 880 tested, 10% active; shares compounds with hIAP act; purified IAP, CDP-Star luminescence, 30 min; hits give low values; activation (%Activity, negative = activation), % at 8.3 µM;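 active means at least twofold enzyme activation in any of six single-dose repeats, which the averaged readout prints as negative percent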
# * = called active by the depositor; . = no result shown.
SMILES,mIAP act,bIAP inh,bIAP activator,mIAP inh,hIAP inh,hIAP act,hIAP act confirm
COc1ccc(CN(C)C(=O)c2cnc(OC)cc2C(F)(F)F)c(OC)c1,1.1,.,.,-11,2,0.98,.
O=C(Nc1cccc(-c2cscn2)c1)C1CCN(Cc2ccccn2)CC1,1,.,.,-3,-43,1.4,.
Nc1c2c(nn1-c1ccc(F)cc1)CSC2,0.85,.,.,15,6,0.94,.
Cc1c(Cl)cccc1NC(=O)C(=O)NNS(=O)(=O)c1ccc(F)cc1,0.8,.,.,20,-139,2.4*,-20
Cc1ccc(NC(=O)NNC(=O)c2cc3ccccc3cc2O)cc1,0.96,.,.,4,-112,2.1*,-70*
CCOc1cc(/C=C2/SC(=S)N(Cc3ccccc3)C2=O)ccc1O,0.72,.,.,28,-10,1.1,.
CCOc1ccc(C2NC(=O)NC(C)=C2C(=O)OCc2ccccc2)cc1 (configuration not stated),1,.,.,-2,2,0.98,.
C=CCNc1nc2c(c(=O)[nH]c(=O)n2C)n1CC(O)COc1ccc2ccccc2c1 (configuration not stated),1,.,.,-4,-11,1.1,.
COc1cccc(C2c3c(-c4cc(Cl)c(C)cc4O)n[nH]c3C(=O)N2Cc2cccnc2)c1 (configuration not stated),1.2,-15,1.2,-16,-137,2.4*,-18
O=C(N/N=C/c1ccccn1)c1cc(C2CC2)[nH]n1,0.79,-59,1.6,21,-110,2.1*,-22
O=C(N/N=C/c1ccccn1)c1cc(-c2ccc3ccccc3c2)n[nH]1,0.93,18,0.8,7,-125,2.2*,-30
CCc1c(C(=O)NNC(=S)NCCc2ccccc2)csc1C,0.95,-1,1,5,-113,2.1*,-26
O=Nc1[nH]c(=O)c(/C=C(\O)c2ccccc2)nc1NO,0.85,.,.,15,-113,2.1*,-85*
O=C(O)CCC(=O)Nc1ccccc1C(=O)NC1CCCCC1,1,11,0.9,0,-110,2.1*,-6
O=C(C1CCN(S(=O)(=O)c2ccccc2)CC1)N1CCOCC1,0.91,10,0.9,9,40*,0.6,-26
O=c1oc2cc([N+](=O)[O-])ccc2nc1/C=C(\O)c1cccc(Br)c1,0.82,.,.,18,23,0.77,.
O=C(NCC1CCN(S(=O)(=O)c2ccccc2)CC1)Nc1ccc(F)cc1F,1.3,.,.,-26,1,0.99,.
Cc1ccc(NC(=O)CNC(=O)c2ccco2)cc1,0.94,.,.,6,1,0.99,.
CCCCn1c(N)c(N(Cc2ccccc2OC)C(=O)CN2C(=O)NC3(CCCC3)C2=O)c(=O)[nH]c1=O,1,.,.,-1,-8,1.1,.
O=C(NNc1ccc([N+](=O)[O-])cc1[N+](=O)[O-])c1ccco1,0.82,.,.,18,36*,0.64,14
Cc1ccnc(N=O)c1,0.97,.,.,3,.,.,.
Cc1ccccc1OC(=O)c1cccc(S(=O)(=O)N2CCN(C)CC2)c1,1.1,.,.,-5,-8,1.1,.
Cc1ccc(C(=O)NNC(=O)CCC(=O)NCc2ccccc2)cc1Br,0.89,.,.,11,-121,2.2*,2
O=C(NN1CC(=O)N(c2cc(Cl)cc(Cl)c2)CC1=O)c1cccs1,0.94,.,.,6,-8,1.1,.
COc1ccc(NC(=O)c2nn(C)c3c2CS(=O)(=O)c2ccccc2-3)cc1,0.91,.,.,9,12,0.88,.
CCOC(=O)c1cnc(-n2nc(C)cc2C)nc1NNc1nc(C)cc(C)n1,0.66,.,.,34,-100,2,72
CCN(CC)C(=O)COc1ccc(S(=O)(=O)N2CCCC2)cc1,0.96,.,.,4,-11,1.1,.
CCC(C)(C)C1CCc2[nH]nc(C(=O)N/N=C(\C)c3ccco3)c2C1 (configuration not stated),0.98,.,.,2,-110,2.1*,63
Cc1[nH]n(-c2nc(-c3ccccc3)cc(=O)[nH]2)c(=O)c1CCO,0.88,35,0.6,12,62*,0.38,47
